Screens (PubChem BioAssay)
CSC inhib – blocks cancer stem cells; AID 2717; inhibition, % at 7.5 µM; 300,000 tested, 1.1% active; cancer stem cell-like cells viability, luminescence; in the data active = inhibition above about 75%; inconclusive = no clear call, values can overlap the other calls; tested in HMLE shEcad cells
Beta cell apopt – beta cell apoptosis inhibition; protection from apoptosis, % (concentration not given with the values); INS-1E cytokine-induced death, ATP luminescence, 48 h; percent of positive-control rescue, neutral wells zero; 300,000 tested, 0.8% active;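 active = Every replicate reaches about 75%, or at least half do and their mean reaches it too, limit read from the data; inconclusive = At least half of replicates reach the limit but their mean does not; inactive = Under half of replicates reach the limit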;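 also: 0% = cytokine-treated negative control wells and 100% = positive control rescue; higher means more ATP so stronger rescue from cytokine killing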
SKKanGAS inh – SKKanGAS growth inhibition | S. pyogenes SKKanGAS, kanamycin growth, BacTiter-Glo, 6 h | inhibition, % at 7.5 µM | 300,000 tested, 1.3% active;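 active = mean replicate score, as percent of positive control median, at least 50; inconclusive = mean below 50 but one replicate at or above 50; inactive = mean and every replicate below 50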;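 also: strain carries kanamycin resistance gene driven by streptokinase promoter and grows in 40 µg/ml kanamycin; loss of luminescence reflects streptokinase promoter inhibition or plain growth inhibition; 0% = median of DMSO wells and 100% = positive control at its reference dose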
T cruzi inh – T. cruzi replication inhibition; 300,000 tested, 1.4% active; AID 1885; T. cruzi beta-gal in NIH3T3, luminescence, 90 h; inhibition, % (no concentration beside the values);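 active = mean inhibition across valid replicates above about 55%, limit read from the data; inconclusive = mean below that limit but half or more replicates reach it; inactive = mean below it, under half of replicates reach it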;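 also: signal also drops with host cell toxicity which is not excluded here; 0% = plate median of DMSO wells and 100% = zero luminescence signal; higher percent means less beta-gal luminescence so fewer parasites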
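Assay system: NIH/3T3 host cells with β-galactosidase reporter T. cruzi; input: 5,000 host fibroblasts per well; compound: single 50 nL compound addition per well in DMSO; timing: ≥90 h infection period, 3 h prior cell attachment; measured by: GalScreen β-gal luminescence, detergent lysis, 60 min; evaluation: percent inhibition of parasite-derived β-gal signal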
Mdm2-MdmX inh – disrupts the human Mdm2-MdmX interaction; O15151+Q00987; SaOS-2 split-luciferase Mdm2/MdmX complementation, luminescence; inhibition, % at 8 µM; 330,000 tested, 3% active; AID 485346;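 active = inhibition of at least 50% at 8 µM in the primary screen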
Target sequence (O15151 whole entry, looked up): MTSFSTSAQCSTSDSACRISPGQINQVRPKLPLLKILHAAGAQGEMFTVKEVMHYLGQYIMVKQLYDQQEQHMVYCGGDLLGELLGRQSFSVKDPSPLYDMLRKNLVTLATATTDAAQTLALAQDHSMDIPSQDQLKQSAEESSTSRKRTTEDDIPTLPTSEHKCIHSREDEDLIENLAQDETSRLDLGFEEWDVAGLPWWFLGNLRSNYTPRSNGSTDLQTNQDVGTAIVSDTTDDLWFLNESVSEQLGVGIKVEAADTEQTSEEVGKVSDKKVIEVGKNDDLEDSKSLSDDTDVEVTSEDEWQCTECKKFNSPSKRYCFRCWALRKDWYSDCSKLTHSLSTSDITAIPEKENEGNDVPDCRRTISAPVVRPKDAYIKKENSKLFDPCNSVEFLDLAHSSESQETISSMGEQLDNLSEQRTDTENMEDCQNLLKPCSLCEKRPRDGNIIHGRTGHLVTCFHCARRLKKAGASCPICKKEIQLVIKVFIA
Target sequence (Q00987 whole entry, looked up): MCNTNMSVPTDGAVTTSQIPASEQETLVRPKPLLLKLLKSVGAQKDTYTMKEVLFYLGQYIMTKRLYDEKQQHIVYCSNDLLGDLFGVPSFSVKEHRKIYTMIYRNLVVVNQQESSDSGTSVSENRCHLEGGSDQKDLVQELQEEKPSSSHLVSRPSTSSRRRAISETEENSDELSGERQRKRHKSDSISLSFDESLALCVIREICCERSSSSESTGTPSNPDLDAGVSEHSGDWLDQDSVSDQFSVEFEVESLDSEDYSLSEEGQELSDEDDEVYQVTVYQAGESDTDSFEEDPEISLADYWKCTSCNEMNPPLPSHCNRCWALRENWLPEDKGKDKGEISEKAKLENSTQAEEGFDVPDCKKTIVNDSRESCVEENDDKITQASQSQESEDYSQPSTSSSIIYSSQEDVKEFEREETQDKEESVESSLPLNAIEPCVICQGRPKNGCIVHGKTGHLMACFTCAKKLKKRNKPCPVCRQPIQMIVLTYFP
Calb FLC – affects C. albicans growth with fluconazole; C. albicans CaCi-2 (fluconazole-resistant clinical isolate) + fluconazole, Alamar Blue growth, 48 h; growth inhibition, % (concentration not given with the values); 300,000 tested, 0.57% active; AID 1979;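 active = growth inhibition above about 58% in most replicates, limit read from the data, passing the limit was not always enough; inconclusive = exactly half the replicates above a set limit; inactive = most replicates below a set limit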;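 also: all wells also contain fluconazole at 8 µg/ml as a sub-toxic cotreatment; 0% = median of DMSO wells and 100% = median of geldanamycin control wells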
Mdm2 MdmX conf – human Mdm2/MdmX binding inhibition, confirmed; luminescent assay; shares compounds with Mdm2-MdmX inh; inhibition, % at 8 µM; 10,000 tested, 55% active; in the data active = inhibition above about 40%
FLuc counter – full-length luciferase inhibition in Mdm2/MdmX counter-screen. shares compounds with Mdm2-MdmX inh. SaOS-2 full-length luciferase counterscreen, luminescence. inhibition, % at 8 µM. 6,200 tested, 77% active. AID 504607;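 active = mean inhibition at 8 µM reaching about 37%, which flags the compound as non-specific, limit read from the data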;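 also: p53-null SaOS-2 cells with luciferase driven by a doxycycline-inducible promoter; compound on cells about two nights before reading with doxycycline added after day one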
Starred values were filed as active, the others as inactive. In the library only some 5.7% were active in any assay of this set; here they are far more common.

`Cn1cc(/C=C(\C#N)C(=O)Nc2cccc([N+](=O)[O-])c2)c2ccccc21` gave CSC inhib 3, Beta cell apopt 27, SKKanGAS inh -9, T cruzi inh -2, Mdm2-MdmX inh 66*, Calb FLC 17 and Mdm2 MdmX conf 20.
Screening CCOC(=O)C1=C(COC(=O)/C=C/c2cccc(OC)c2OC)NC(=O)NC1C (stereo unspecified) returned CSC inhib -6, Beta cell apopt 0, SKKanGAS inh 21, T cruzi inh -9, Mdm2-MdmX inh 11 and Calb FLC -2.
Screening O=C(Nc1ccc(OCC(F)(F)C(F)F)c(C(F)(F)F)c1)c1ccc(Cl)cc1 returned CSC inhib inconclusive, Beta cell apopt 79*, SKKanGAS inh 92*, T cruzi inh 48, Mdm2-MdmX inh 92*, Calb FLC 15, Mdm2 MdmX conf 85* and FLuc counter 34.
`O=C1CC(NS(=O)(=O)c2ccc([N+](=O)[O-])cc2)CN1c1ccc2c(c1)OCCO2` (stereo unspecified) gave CSC inhib -18, SKKanGAS inh -1, T cruzi inh 36, Mdm2-MdmX inh 14 and Calb FLC -4.
Screening O=[N+]([O-])c1ccccc1N/N=C\c1ccccc1Cl returned CSC inhib -9, Beta cell apopt 8, SKKanGAS inh 6, T cruzi inh -7, Mdm2-MdmX inh -128 and Calb FLC 3.
For Cc1ccc(C(=O)NNC(=O)c2cc(C)nc3ccccc23)cc1 the results were Beta cell apopt -3 and Mdm2-MdmX inh 9.
For COc1ccc(S(=O)(=O)N2CCCCCC2)cc1C(=O)N(C)CC(=O)Nc1ccccc1C(F)(F)F the results were Beta cell apopt 2 and Mdm2-MdmX inh 11.
`O=Cc1cc2ccccc2nc1SCc1ccc(Cl)cc1` gave CSC inhib 88*, Beta cell apopt 25, SKKanGAS inh 51*, T cruzi inh -5, Mdm2-MdmX inh 81*, Calb FLC -5, Mdm2 MdmX conf 59* and FLuc counter 84*.
`CC(OC(=O)/C=C/c1ccc2ccccc2n1)C(=O)Nc1ccc(S(N)(=O)=O)cc1` (stereo unspecified) gave CSC inhib 27, Beta cell apopt -12, SKKanGAS inh 1, T cruzi inh -11, Mdm2-MdmX inh 72*, Calb FLC 0, Mdm2 MdmX conf 49* and FLuc counter 66*.
COc1cc(Cl)c(S(=O)(=O)NCCCn2ccnc2)cc1Cl was read as CSC inhib -4, Beta cell apopt -10, SKKanGAS inh 5, T cruzi inh -10, Mdm2-MdmX inh -8 and Calb FLC -3.
`CC(=O)c1c(C)[nH]c(C(=O)OCC(=O)c2c(N)n(C)c(=O)n(C)c2=O)c1C` gave CSC inhib -1, Beta cell apopt -12, SKKanGAS inh -2, T cruzi inh -10, Mdm2-MdmX inh 56*, Calb FLC 2 and Mdm2 MdmX conf 2.
`COc1cc2c(C)nc3c(c(C)nn3-c3ccccc3)c2cc1OC` gave CSC inhib -2, Beta cell apopt -7, SKKanGAS inh -19, T cruzi inh inconclusive, Mdm2-MdmX inh 0 and Calb FLC 2.
Screening O=C(NNc1nc2ccc(Cl)cc2s1)c1cc(-c2cccs2)nc2ccccc12 returned CSC inhib 109*, Beta cell apopt 6, SKKanGAS inh 88*, T cruzi inh -30, Mdm2-MdmX inh 53*, Calb FLC 86*, Mdm2 MdmX conf 62* and FLuc counter 61*.
For O=C(COC(=O)c1n[nH]c2ccccc12)NC(=O)NC12CC3CC(CC(C3)C1)C2 the results were CSC inhib 11, Beta cell apopt 13, SKKanGAS inh -4, T cruzi inh 16, Mdm2-MdmX inh 54*, Calb FLC -4, Mdm2 MdmX conf 34 and FLuc counter 72*.
COc1cc([C@@H]2c3cc4c(cc3[C@H](O)[C@H]3COC(=O)[C@H]23)OCO4)cc(OC)c1OC was read as CSC inhib 59, SKKanGAS inh -3, T cruzi inh 13, Mdm2-MdmX inh 75*, Mdm2 MdmX conf 54* and FLuc counter 126*.
c1cc2[nH]snc2c2nc(C3CC3)nc12 was read as CSC inhib -10, Beta cell apopt -6, SKKanGAS inh -2, T cruzi inh -9, Mdm2-MdmX inh 72*, Calb FLC 23, Mdm2 MdmX conf 73* and FLuc counter 26.
For COc1cc2nc(N3CCN(c4cc(C)ccc4C)CC3)nc(N)c2cc1OC the results were CSC inhib 106*, Beta cell apopt 118*, SKKanGAS inh -6, T cruzi inh 56*, Mdm2-MdmX inh 95*, Calb FLC 12, Mdm2 MdmX conf 86* and FLuc counter 51*.
`Cc1ccc(C2CC(C(F)F)n3ncc(C(=O)Nc4c(C)nn(Cc5c(F)cccc5Cl)c4C)c3N2)cc1` (stereo unspecified) gave CSC inhib 23, Beta cell apopt -1, SKKanGAS inh 21, T cruzi inh inconclusive, Mdm2-MdmX inh 70*, Calb FLC 3 and Mdm2 MdmX conf 26.
`CC(C)c1nnc(NC(=O)COc2ccc3c(c2)OCO3)s1` gave CSC inhib 31, Beta cell apopt -1, SKKanGAS inh -7, T cruzi inh -1, Mdm2-MdmX inh -20 and Calb FLC 7.
For NC(=O)c1ccccc1NC(=O)COC(=O)C1(c2ccccc2)CC1 the results were CSC inhib 0, SKKanGAS inh -6, T cruzi inh 10, Mdm2-MdmX inh -17 and Calb FLC 21.
For COc1cc(NC(=O)c2c(F)c(F)c(F)c(F)c2F)c(OC)cc1Cl the results were CSC inhib -1, Beta cell apopt 4, SKKanGAS inh 5, T cruzi inh 5, Mdm2-MdmX inh 78*, Calb FLC -15, Mdm2 MdmX conf 47* and FLuc counter 53*.
COc1ccc(-c2csc(NC(=O)CSc3nc4ccccc4c(=O)[nH]3)n2)cc1 was read as Beta cell apopt -2, SKKanGAS inh 12, T cruzi inh -1, Mdm2-MdmX inh 51*, Calb FLC 2 and Mdm2 MdmX conf -9.
`O=C(CSc1nc(-c2ccco2)cc(C(F)(F)F)n1)Nc1ccc2c(c1)CCC2` gave CSC inhib 51, Beta cell apopt 0, SKKanGAS inh -2, T cruzi inh 8, Mdm2-MdmX inh 52*, Calb FLC 1, Mdm2 MdmX conf 61* and FLuc counter 45*.
For C[C@H](CO)N1C[C@H](C)[C@@H](CN(C)C(=O)Nc2ccc3c(c2)OCO3)Oc2ccc(NC(=O)Nc3ccc(C(F)(F)F)cc3)cc2C1=O the results were CSC inhib 5, Beta cell apopt -2 and Mdm2-MdmX inh -15.
For Cc1cc(NC(=O)CSc2nnc3c(C)cc4c(C)ccc(C)c4n23)no1 the results were CSC inhib 56, Beta cell apopt 10, SKKanGAS inh -2, T cruzi inh -41, Mdm2-MdmX inh 66*, Calb FLC -3, Mdm2 MdmX conf 63* and FLuc counter 58*.
For COc1cccc(/C=N/NC(=O)c2cccc([N+](=O)[O-])c2)c1OS(=O)(=O)c1ccccc1 the results were CSC inhib -17, Beta cell apopt 2, SKKanGAS inh -2, T cruzi inh 6, Mdm2-MdmX inh 6 and Calb FLC -3.
Cc1ccc(OCC(=O)NNC(=O)C2CC(=O)N(c3ccc4c(c3)OCCO4)C2)cc1 (stereo unspecified) was read as CSC inhib -4, Beta cell apopt -5, SKKanGAS inh 0, T cruzi inh 0, Mdm2-MdmX inh 18 and Calb FLC 5.
